In ChEMBL document CHEMBL1152541, “Staurosporine tethered peptide ligands that target cAMP-dependent protein kinase (PKA): optimization and selectivity profiling” (Bioorg Med Chem, 2009) one finds Activity data, which are given here for three compounds.

*1 amine or outer side, *2 acyl side, *3 side chain or, on linkers, in order; H or OH if unused. Where a SMILES comes first, the peptide text is derived from it. Bridges are numbered along the chain shown (N, C = ends). [ ]: non-standard residue; d: D form. The star is where a group is joined. Staurosporine = CO[C@@H]1[C@H](N(C)*)C[C@H]2O[C@]1(C)n1c3ccccc3c3c4c(c5c6ccccc6n2c5c31)C(=O)NC4; Suc = O=C(CCC(=O)[*:2])[*:1]; Dap = NC[C@H](N)C(=O)O; βAla = NCCC(=O)O

Assay [1] deals with Cyclin-dependent kinase 19 (Homo sapiens) (UniProt Q9BWU1). The experiment in a line: Binding affinity to human CDK11 at 500 nM by cell-based competition binding assay relative to control in presence of DTT. A digest of the protocol:
(§1)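 Kinase binding profiling ran on a commercial (Ambit) competitive binding screen against a panel of 90 kinases. The screen used reducing conditions with 7.5 mM DTT. To withstand the DTT, the bivalent ligand was tested as its amide isostere, with the disulfide replaced. A staurosporine derivative carrying a 3 β-alanine linker was run as the reference compound.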

Assay [2] addresses Dual specificity mitogen-activated protein kinase kinase 2 (Homo sapiens) (UniProt P36507). The experiment in a line: Binding affinity to human MEK2 at 500 nM by cell-based competition binding assay relative to control in presence of DTT.
In assay [3] the target is Insulin-like growth factor 1 receptor (Homo sapiens) (UniProt P08069). The experiment in a line: Binding affinity to human IGF1R at 500 nM by cell-based competition binding assay relative to control in presence of DTT. A digest of the protocol: (§2)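 Competition binding screen (Ambit) across a panel of 90 kinases, scoring test ligand displacement of each kinase's binding relative to control. The screen ran under reducing conditions with 7.5 mM DTT.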

Assay [4] addresses T1, 3-phosphoinositide-dependent protein kinase 1 (Homo sapiens) (UniProt O15530).
T1 sequence (whole entry): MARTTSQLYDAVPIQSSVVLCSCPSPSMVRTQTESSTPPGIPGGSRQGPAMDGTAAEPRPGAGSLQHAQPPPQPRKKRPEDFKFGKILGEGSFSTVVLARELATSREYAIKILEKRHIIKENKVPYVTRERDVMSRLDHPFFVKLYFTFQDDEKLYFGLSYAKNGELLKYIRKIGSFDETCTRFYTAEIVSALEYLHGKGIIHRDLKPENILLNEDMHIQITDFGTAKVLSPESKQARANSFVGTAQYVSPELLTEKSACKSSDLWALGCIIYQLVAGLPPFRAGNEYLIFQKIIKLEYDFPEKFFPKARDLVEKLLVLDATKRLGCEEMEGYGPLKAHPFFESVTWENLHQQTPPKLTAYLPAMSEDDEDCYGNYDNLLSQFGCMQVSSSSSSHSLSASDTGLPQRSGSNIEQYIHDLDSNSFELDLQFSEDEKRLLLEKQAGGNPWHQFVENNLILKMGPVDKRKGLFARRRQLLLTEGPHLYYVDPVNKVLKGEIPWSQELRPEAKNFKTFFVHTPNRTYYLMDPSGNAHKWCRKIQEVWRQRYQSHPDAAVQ
Briefly: Binding affinity to human PDPK1 at 500 nM by cell-based competition binding assay relative to control in presence of DTT.

The target in assay [5] is Hepatocyte growth factor receptor (Homo sapiens) (UniProt P08581). Briefly: Binding affinity to human MET at 200 nM by cell-based competition binding assay relative to control in presence of DTT.
In assay [6] the test system is Tyrosine-protein kinase ABL1 (Homo sapiens), P00519 [T315I]. The experiment in a line: Binding affinity to human ABL1 T315I mutant at 200 nM by cell-based competition binding assay relative to control in presence of DTT. A digest of the protocol: as §1
In assay [7] the target is RAC-beta serine/threonine-protein kinase (Homo sapiens) (UniProt P31751). The experiment in a line: Binding affinity to human AKT2 at 50 nM by cell-based competition binding assay relative to control in presence of DTT. A digest of the protocol:
as §1

Assay [8] concerns the target Serine/threonine-protein kinase pim-1 (Homo sapiens) (UniProt P11309). The experiment in a line: Binding affinity to human PIM1 at 50 nM by cell-based competition binding assay relative to control in presence of DTT.
The target of assay [9] is Aurora kinase B (Homo sapiens) (UniProt Q96GD4). The experiment in a line: Binding affinity to human aurora kinase B at 50 nM by cell-based competition binding assay relative to control in presence of DTT.
Assay [10] has as its target RAC-alpha serine/threonine-protein kinase (Homo sapiens) (UniProt P31749). The experiment in a line: Binding affinity to human AKT1 at 50 nM by cell-based competition binding assay relative to control in presence of DTT. A digest of the protocol: as §1
Assay [11] has as its target Tyrosine-protein kinase BTK (Homo sapiens) (UniProt Q06187). The experiment in a line: Binding affinity to human BTK at 50 nM by cell-based competition binding assay relative to control in presence of DTT. A digest of the protocol:
as §1

For assay [12], the target named is T2, Serine/threonine-protein kinase STK11 (Homo sapiens) (UniProt Q15831).
T2 sequence (whole entry): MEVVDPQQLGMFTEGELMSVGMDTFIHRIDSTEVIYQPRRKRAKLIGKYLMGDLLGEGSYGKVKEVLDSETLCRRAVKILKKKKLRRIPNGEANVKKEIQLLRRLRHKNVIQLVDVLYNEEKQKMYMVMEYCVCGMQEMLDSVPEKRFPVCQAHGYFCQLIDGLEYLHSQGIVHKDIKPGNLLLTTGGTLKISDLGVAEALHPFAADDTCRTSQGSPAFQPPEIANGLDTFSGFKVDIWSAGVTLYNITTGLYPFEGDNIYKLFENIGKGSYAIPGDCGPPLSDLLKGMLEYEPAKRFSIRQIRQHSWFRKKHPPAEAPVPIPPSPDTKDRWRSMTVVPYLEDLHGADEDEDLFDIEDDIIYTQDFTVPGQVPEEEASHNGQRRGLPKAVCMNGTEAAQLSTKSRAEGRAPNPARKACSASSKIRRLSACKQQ
Briefly: Binding affinity to human LKB1 at 50 nM by cell-based competition binding assay relative to control in presence of DTT. A digest of the protocol: as §2

Take `CO[C@@H]1[C@H](N(C)C(=O)CCC(=O)NCCC(=O)NCCC(=O)NCCC(N)=O)C[C@H]2O[C@]1(C)n1c3ccccc3c3c4c(c5c6ccccc6n2c5c31)C(=O)NC4`: the Activity in assay [1] was found to be 61%; in assay [2], 86%; in [3], 82%; in assay [4], 18%.
On to `CO[C@@H]1[C@H](N(C)C(=O)CCC(=O)NCCC(=O)NCCC(=O)NCCC(=O)NCCC(=O)NCCC(=O)NCCC(=O)NCCC(=O)N[C@H]2CSSC[C@@H](C(=O)NCC(N)=O)NC(=O)CNC(=O)[C@H](Cc3ccccc3)NC(=O)[C@H](C(C)C)NC(=O)[C@H](CCCNC(=N)N)NC(=O)[C@H](Cc3ccccc3)NC(=O)[C@H](C(C)C)NC2=O)C[C@H]2O[C@]1(C)n1c3ccccc3c3c4c(c5c6ccccc6n2c5c31)C(=O)NC4` ({Staurosporine-Suc-βAla-βAla-βAla-βAla-βAla-βAla-βAla}-CVFRVFGCG-NH2; disulfide 1-8), for which the Activity in [5] was found to be 77%; in assay [6] it was 78%.
For the compound `CO[C@@H]1[C@H](N(C)C(=O)CCC(=O)NCCC(=O)NCCC(=O)NCCC(=O)NCCC(=O)NCCC(=O)NCCC(=O)NCCC(=O)N[C@H]2CNC(=O)C[C@@H](C(N)=O)NC(=O)CNC(=O)[C@H](Cc3ccccc3)NC(=O)[C@H](C(C)C)NC(=O)[C@H](CCCNC(=N)N)NC(=O)[C@H](Cc3ccccc3)NC(=O)[C@H](C(C)C)NC2=O)C[C@H]2O[C@]1(C)n1c3ccccc3c3c4c(c5c6ccccc6n2c5c31)C(=O)NC4` ({Staurosporine-Suc-βAla-βAla-βAla-βAla-βAla-βAla-βAla}-[Dap]VFRVFGD-NH2; lactam 1-8), the Activity was 100% in [7]; 79% in [8]; 33% in assay [9]; 100% in assay [10]; 98% in assay [11]; 100% in [12].
